# Reference: publication PMC10336577 (Saudi Pharmaceutical Journal : SPJ, 2023)
# Several values for one entry are separate records, joined by “and”; a condition that tells them apart may be missing. Equal values may be shown once. Read-outs that look alike come from different tables or passages of the source.
# How the values were obtained:
# MCF-7 cell line [1] = test: MTT cytotoxicity assay, MCF-7; assay type: cell-based; details: for IC50: Homo sapiens, MCF7, 24 h, read-out: IC50, MCF-7
# How it was run: (§1)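 Human lines were obtained from ATCC. MCF-7 and MDA-MB-231 were grown in DMEM with 10% FBS, and MCF-10A in DMEM-F12 with 10% FBS, all at 37 °C, 5% CO2. Cells were seeded at 1×10^4 per well, given varying concentrations of extract or test compound, and PBS-washed after 24 h. MTT was applied for 4 h at 37 °C and formazan dissolved in DMSO, with absorbance read at 570 nm. Hydrogen peroxide was the positive control. Runs were done in triplicate, with % viability and IC50 calculated.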
# MDA-MB-231 cell line [2] = test: MTT cytotoxicity assay, MDA-MB-231; assay type: cell-based; details: for IC50: Homo sapiens, MDA-MB-231, 24 h, read-out: IC50, MDA-MB-231
# How it was run: as §1
# [3] = tested on: MCF-10A non-tumorigenic breast epithelial cell line; test: MTT cytotoxicity assay, MCF-10A; assay type: cell-based; details: 24 h; for IC50: Homo sapiens, MCF-10A, read-out: IC50, MCF-10A
# How it was run: as §1
# MDA-MB-231 cell line [4] = test: Annexin V-FITC/PI flow cytometry, MDA-MB-231; assay type: cell-based; details: 48 h; for viable cells, MDA-MB-231: quadrant LL, highest doses of compounds; for early apoptotic cells, MDA-MB-231: quadrant LR; for necrotic cells, MDA-MB-231: quadrant UL; for late apoptotic cells, MDA-MB-231: quadrant UR
# cells = test: Cell death type; assay type: cell-based
# How it was run: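 MCF-7, MDA-MB-231 and MCF-10A cells were seeded at 3×10^5 cells per well in six-well plates and held 24 h at 37 °C, 5% CO2. They were exposed 48 h to the highest test-compound doses, trypsinised, PBS-washed and pelleted at 1500 rpm for 5 min. Cells were stained with Annexin V-FITC/PI in 1X binding buffer for 15 min at 37 °C in the dark, then run by flow cytometry. Viable, early/late apoptotic and necrotic cells are given as % of total, in triplicate.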
# [5] = tested on: DMS-114 human lung cancer cell line; details: ref Manthey and Guthrie, 2002; cited from earlier work
# [6] = tested on: HT-29 colon cancer cell line; details: ref Manthey and Guthrie, 2002; cited from earlier work
# [7] = tested on: DU-145 prostate cancer cell line; details: ref Manthey and Guthrie, 2002; cited from earlier work
# [8] = tested on: SK-MEL5 melanoma cancer cell line; details: ref Manthey and Guthrie, 2002; cited from earlier work
# [9] = tested on: DU145 prostate cancer cell; details: ref Lewinska et al., 2015, cited from earlier work
# A431 cells = details: MTT assay; ref Buddhan and Manoharan, 2017; cited from earlier work
# [10] = tested on: IGROV-1 human ovary cell line; details: ref Znati et al., 2014; cited from earlier work
# [11] = tested on: OVCAR-3 human ovary cell line; details: ref Znati et al., 2014; cited from earlier work
# [12] = tested on: HCT-116 human colon cancer cell line; details: ref Znati et al., 2014; cited from earlier work
# [13] = tested on: HEP-G2 hepatocellular carcinoma cells; details: 25–400 μg/mL, 72 h, MTT assay; ref Gevrenova et al., 2016; cited from earlier work
# [14] = tested on: breast cancer cell lines (MCF-7 and MDA-MB-231); test: MTT cytotoxicity on the breast cancer cell lines; assay type: cell-based; details: MCF-7 and MDA-MB-231, MTT
# [15] = tested on: MIA PaCa-2 pancreatic cancer cell line; details: read-out: IC50, MIA PaCa-2; ref Boukes and Venter, 2016; cited from earlier work
# [16] = tested on: INS-1 pancreatic cancer cell line; details: read-out: IC50, INS-1; ref Boukes and Venter, 2016; cited from earlier work
# [17] = tested on: A549 human non-small cell lung cancer cell line; details: ref Yang et al., 2017, cited from earlier work
# MCF-7 cell line [18] = test: Annexin V-FITC/PI flow cytometry, MCF-7; assay type: cell-based; details: 48 h
# [19] = tested on: HeLa human uterine carcinoma; details: ref Sun et al. 2006; cited from earlier work
# [20] = tested on: Bel-7402 human hepatocellular carcinoma; details: ref Sun et al. 2006; cited from earlier work
# [21] = tested on: A375-S2 human malignant melanoma; details: ref Sun et al. 2006; cited from earlier work
# [22] = tested on: SGC-7901 human gastric cancer cell line; details: ref Sun et al. 2006; cited from earlier work
# [23] = tested on: HT-1080 fibrosarcoma cell line; details: ref Rajendra et al., 2011, cited from earlier work
# [24] = tested on: BT-20 human breast cancer cell line; details: read-out: IC50, BT-20; ref Bender and Atalay, 2018; cited from earlier work
# [25] = tested on: SK-BR-3 human breast cancer cell line; details: read-out: IC50, SK-BR-3; ref Bender and Atalay, 2018; cited from earlier work
# [26] = tested on: MDA-MB-468 human breast cancer cell line; details: read-out: IC50, MDA-MB-468; ref Bender and Atalay, 2018; cited from earlier work
# [27] = tested on: PLC/PRF/5 hepatocellular carcinoma cell line; details: 100 µM; ref Refolo et al., 2018; cited from earlier work
# [28] = tested on: HepG2 hepatocellular carcinoma cell line; details: 100 µM; ref Refolo et al., 2018; cited from earlier work
# [29] = MTT assay, 24 h, ± standard deviation
smiles,measurement,setting,value
"COc1ccc(-c2cc(=O)c3c(O)cc(O[C@@H]4O[C@H](CO[C@@H]5O[C@@H](C)[C@H](O)[C@@H](O)[C@H]5O)[C@@H](O)[C@H](O)[C@H]4O)cc3o2)cc1O [Compound 1, Diosmetin-7-O-rutinoside]",IC50,MCF-7 cell line [1],13.7 ± 11 µg/mL
same,IC50,MDA-MB-231 cell line [2],12.9 ± 12.2 µg/mL
same,IC50,[3],8.66 ± 20.5 µg/mL
same,"viable cells, MDA-MB-231",MDA-MB-231 cell line [4],56%
same,type of cell death causing the cytotoxic effect,cells,necrosis
same,"concentration up to which no cytotoxic activity was shown, DMS-114",[5],> 200 µM
same,"concentration up to which no cytotoxic activity was shown, HT-29",[6],> 200 µM
same,"concentration up to which no cytotoxic activity was shown, DU-145",[7],> 200 µM
same,"concentration up to which no cytotoxic activity was shown, SK-MEL5",[8],> 200 µM
same,DU145 cell viability,[9]; 50 µM,70%
same,DU145 cell viability,[9]; 250 µM,40%
same,"IC50, A431",A431 cells,45 µg/mL
"COc1cc(-c2oc3cc(O)cc(O)c3c(=O)c2O[C@@H]2O[C@H](CO[C@@H]3O[C@@H](C)[C@H](O)[C@@H](O)[C@H]3O)[C@@H](O)[C@H](O)[C@H]2O)ccc1O [Compound 2, Isorhamnetin-3-O-rutinoside]",IC50,MCF-7 cell line [1],137 ± 8.62 µg/mL
same,IC50,MDA-MB-231 cell line [2],77.8 ± 39.9 µg/mL
same,IC50,[3],133 ± 23.5 µg/mL
same,"viable cells, MDA-MB-231",MDA-MB-231 cell line [4],63%
same,"concentration up to which no cytotoxic activity was shown, IGROV-1",[10],> 100 µM
same,"concentration up to which no cytotoxic activity was shown, OVCAR-3",[11],> 100 µM
same,"concentration up to which no cytotoxic activity was shown, HCT-116",[12],> 100 µM
same,"hepatoprotective activity, HEP-G2",[13],no significant hepatoprotective activity
"O=c1c(O[C@@H]2O[C@H](CO)[C@H](O)[C@H](O)[C@H]2O)c(-c2ccc(O)c(O)c2)oc2cc(O)cc(O)c12 [Compound 3, Quercetin-3-O-galactoside]",IC50,MCF-7 cell line [1],147 ± 7.32 µg/mL
same,IC50,MDA-MB-231 cell line [2],141 ± 14 µg/mL
same,IC50,[3],127 ± 12.5 µg/mL
same,concentration up to which no cytotoxic activity was shown,[14],> 100 µg/mL
same,"viable cells, MDA-MB-231",MDA-MB-231 cell line [4],46%
same,"early apoptotic cells, MDA-MB-231",MDA-MB-231 cell line [4],22%
same,"necrotic cells, MDA-MB-231",MDA-MB-231 cell line [4],6%
same,"late apoptotic cells, MDA-MB-231",MDA-MB-231 cell line [4],26%
same,IC50,[15],50 µM
same,IC50,[16],50 µM
same,cell viability of A549,"[17]; 10–100 µM, time- and dose-dependent",inhibited cell viability
same,"percentage of apoptotic cells, A549","[17]; 24 h, dose-dependent",significant increase
"O=C(O)/C=C/c1ccc(O)c(O)c1 [Compound 4, Caffeic acid]",IC50,MCF-7 cell line [1],40.3 ± 2.84 µg/mL
same,IC50,MDA-MB-231 cell line [2],64 ± 4.11 µg/mL
same,IC50,[3],149 ± 14.1 µg/mL
same,"early apoptotic cells, MCF-7","MCF-7 cell line [18]; quadrant LR, doses as b44",52%
same,"necrotic cells, MCF-7","MCF-7 cell line [18]; quadrant UL, doses as b44",3%
same,"late apoptotic cells, MCF-7","MCF-7 cell line [18]; quadrant UR, doses as b44",13%
same,"viable cells, MDA-MB-231",MDA-MB-231 cell line [4],30%
same,"early apoptotic cells, MDA-MB-231",MDA-MB-231 cell line [4],52%
same,"necrotic cells, MDA-MB-231",MDA-MB-231 cell line [4],3%
same,"late apoptotic cells, MDA-MB-231",MDA-MB-231 cell line [4],13%
same,"concentration up to which no cytotoxic activity was shown, HeLa",[19],> 100 µg/mL
same,"concentration up to which no cytotoxic activity was shown, Bel-7402",[20],> 100 µg/mL
same,"concentration up to which no cytotoxic activity was shown, A375-S2",[21],> 100 µg/mL
same,"concentration up to which no cytotoxic activity was shown, SGC-7901",[22],> 100 µg/mL
same,"cell viability, HT-1080",[23]; 50 µg/mL,15%
same,inhibition of HT-1080 cell line,"[23]; 30, 40, and 50 μg/mL",notably inhibited
"O=C(/C=C/c1ccc(O)c(O)c1)O[C@@H]1C[C@](O)(C(=O)O)C[C@@H](O)[C@H]1O [Compound 5, Chlorogenic acid]",IC50,MCF-7 cell line [1],371 ± 9.49 µg/mL
same,IC50,MDA-MB-231 cell line [2],361 ± 4.83 µg/mL
same,IC50,[3],356 ± 19.1 µg/mL
same,concentration up to which no cytotoxic activity was shown,[14],> 360 µg/mL
same,"viable cells, MDA-MB-231",MDA-MB-231 cell line [4],51%
same,IC50,[24],1100 µM
same,IC50,[25],882 µM
same,IC50,[26],940 µM
same,"effect on Regorafenib-mediated cell growth inhibition, PLC/PRF/5",[27],enhanced
same,"effect on Regorafenib-mediated cell growth inhibition, HepG2",[28],enhanced
"OO [Compound H2O2, hydrogen peroxide, reference compound]","IC50, MCF-7",MCF-7 cell line [1]; [29],7.45 ± 12.77 µg/mL and 10.11 ± 0.90 µg/mL and 11.97 ± 6.72 µg/mL and 9.91 ± 0.31 µg/mL
same,"IC50, MDA-MB-231",MDA-MB-231 cell line [2]; [29],8.48 ± 3.53 µg/mL and 11.86 ± 2.43 µg/mL and 11.45 ± 1.52 µg/mL
same,"IC50, MCF-10A","[3]; MTT assay, ± standard deviation",10.32 ± 3.60 µg/mL and 11.40 ± 3.60 µg/mL and 9.77 ± 8.56 µg/mL and 12.58 ± 9.77 µg/mL
same,"percentage of cell death, MCF-7",MCF-7 cell line [18]; doses as b44,70%
same,"viable cells, MCF-7","MCF-7 cell line [18]; quadrant LL, H2O2 17, Compound 1 24, 2 156, 3 372, 4 30, 5 710, 6 60 µg/mL",30%
same,"percentage of cell death, MDA-MB-231",MDA-MB-231 cell line [4],79%
same,"viable cells, MDA-MB-231",MDA-MB-231 cell line [4],21%
